ROMK mod: human ROMK K+ channel modulation, primary screen. P48048. Tet-inducible ROMK, thallium flux fluorescence; actives lie on both sides. B-score at 10 µM. 130,000 tested, 2% active. AID 1918;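 active = signal ratio slope over the read window, or its plate-corrected B-score, at least 3 SD from the plate mean, either direction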;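 note: B-score of the F/F0 ratio slope over 7 to 12 s after thallium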
Target sequence (P48048 whole entry, looked up): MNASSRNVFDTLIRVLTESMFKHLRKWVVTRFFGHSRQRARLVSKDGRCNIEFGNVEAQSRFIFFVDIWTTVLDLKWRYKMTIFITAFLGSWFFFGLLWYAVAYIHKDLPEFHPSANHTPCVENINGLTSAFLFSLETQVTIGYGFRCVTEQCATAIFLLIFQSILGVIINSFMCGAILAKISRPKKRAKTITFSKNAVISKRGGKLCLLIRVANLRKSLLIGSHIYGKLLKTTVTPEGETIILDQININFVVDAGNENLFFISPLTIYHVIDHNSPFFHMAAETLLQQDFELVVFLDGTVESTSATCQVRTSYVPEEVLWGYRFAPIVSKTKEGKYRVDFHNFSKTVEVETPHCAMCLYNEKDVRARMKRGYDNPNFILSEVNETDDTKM
PKD1 inh: PKD1 (human) kinase inhibition | AID 797 | inhibition, % (test concentration not listed) | 200,000 tested, 0.056% active | PKD1 kinase fluorescence polarization assay; in the data active = inhibition above about 50%
KCC2 mod: KCC2 (human) Cl- transport modulation; KCC2 cells, thallium flux FluoZin-2 fluorescence; 190,000 tested, 2.2% active; B-score of Tl+ flux slope (higher = more flux/activation; lower = inhibition) at 10 µM; Q9H2X9;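 active = thallium flux slope and its plate-corrected score both differing from the plate sample mean at a set confidence after two filtering rounds, in either direction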;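 note: slope of fluorescence scaled to starting intensity during 10 to 20 s after thallium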
Rad51 HR inh: Rad51 (human) homologous recombination inhibition; hRad51 DNA strand exchange, fluorescence dequenching; inhibition, % at 10 µM; 200,000 tested, 0.085% active;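 active = inhibition above 40% at the single screening dose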;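 note: 0% = DMSO control wells and 100% = blanks with heterologous ssDNA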
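material = hRad51 filaments on single-stranded DNA | reagent = Donor/quencher-labelled 47-bp dsDNA substrate | compound = 10 µM final, single point | schedule = strand-exchange reaction 15 min at room temperature | measured by = fluorescein emission 520 nm, excitation 485 nm | read-out basis = % inhibition versus plate control and blank means | benchmarks = plate controls and plate blanks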
ROMK retest: retested hit modulating human ROMK potassium channel; normalized thallium flux (F/F0 slope) at 10 µM; shares compounds with ROMK mod; ROMK thallium flux, fluorescence ratio; active compounds read low; 3,000 tested, 54% active;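 active = Flux at 10 µM at least 3 SD below or above vehicle control mean in one or both replicates; inconclusive = no clear call, values can overlap the other calls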
Starred values were filed as active, the others as inactive. Compounds with a hit are over-represented: about 3% of the library has one in this group of screens.

What do the screens show for `c1ccc2c(c1)Sc1ccccc1N2CC1CN2CCC1CC2` (configuration not stated)?
KCC2 mod: 0.46; Rad51 HR inh: -3; ROMK retest: 0.04*

What do the screens show for `Cc1cccc(C)c1NC1=NCCCCS1`?
PKD1 inh: -10; KCC2 mod: -0.039; Rad51 HR inh: 5

How did Cc1nonc1OCCNCCNc1ccc([N+](=O)[O-])c2cccnc12 do in these assays?
ROMK mod: -5.3*; PKD1 inh: -2; KCC2 mod: 0.28; Rad51 HR inh: 3; ROMK retest: 0.053*

How did CCOC(=O)c1cc2c(cn1)[nH]c1ccccc12 do in these assays?
PKD1 inh: -7; KCC2 mod: -1.7; Rad51 HR inh: 1; ROMK retest: inconclusive

How did O=[N+]([O-])c1ccc(N2CCOCC2)c2ccncc12 do in these assays?
ROMK mod: 1.8; PKD1 inh: 0; KCC2 mod: -0.073; Rad51 HR inh: 13

What do the screens show for `NC1=Nc2ccccc2Oc2ccccc21`?
PKD1 inh: 2; ROMK retest: 0.048*

Results for Nc1c([N+](=O)[O-])cc(F)c(N2CCNCC2)c1Br ?
ROMK mod: -3.6*; PKD1 inh: -7; Rad51 HR inh: 11; ROMK retest: 0.055*

Results for CCN1CCN(c2cc(N3CCCC3)c([N+](=O)[O-])cc2F)CC1 ?
ROMK mod: -0.4; PKD1 inh: -6; KCC2 mod: -0.39

Results for O=C1NC(=O)C(=Cc2cn(CCOc3ccc4c(c3)OCO4)c3ccccc23)C(=O)N1 ?
ROMK mod: -5.6*; PKD1 inh: 6; KCC2 mod: -1.1; Rad51 HR inh: -50; ROMK retest: inconclusive

How did CCNCCNc1ccc([N+](=O)[O-])c2cccnc12 do in these assays?
Rad51 HR inh: 24

What do the screens show for `Cc1cccc(C)c1OP(N)(=O)OCC(F)(F)F` (configuration not stated)?
ROMK mod: -0.081; PKD1 inh: -4; KCC2 mod: 1.6; Rad51 HR inh: 6

What do the screens show for `CN1C(=O)/C(=C/C=C/c2ccco2)C(=O)NC1=S`?
ROMK mod: -0.8; KCC2 mod: -0.093; Rad51 HR inh: -110

What do the screens show for `Clc1ccccc1CNC1CN2CCC1CC2` (configuration not stated)?
PKD1 inh: 2; KCC2 mod: 0.75; Rad51 HR inh: -9

How did Cc1ccc(N2C(=O)NC(=O)/C(=C\C=C\c3ccco3)C2=O)cc1 do in these assays?
KCC2 mod: -1.4

Results for Cc1ccc(N2C(=O)NC(=O)/C(=C\C=C\c3ccco3)C2=O)cc1C ?
ROMK mod: -8.6*; PKD1 inh: -4; KCC2 mod: 0.35; Rad51 HR inh: -51; ROMK retest: 0.039*

Results for O=C(O)C1C2CC3CC(C2)CC1(n1ncc(N2CCC4(CC2)OCCO4)c(Cl)c1=O)C3 (configuration not stated) ?
KCC2 mod: 0.25

What do the screens show for `O=c1c2ccccc2nc(CNCC2CCCO2)n1-c1ccc(F)cc1` (configuration not stated)?
ROMK mod: 1.1; PKD1 inh: 0; KCC2 mod: -1.1; Rad51 HR inh: 4

How did COc1ccc2nc3oc(C(=O)N4CCC5(CC4)OCCO5)cc3cc2c1 do in these assays?
ROMK mod: -0.17; PKD1 inh: -6; KCC2 mod: -0.12; Rad51 HR inh: 2

Results for Cc1cccc(-n2c(=S)[nH]c3ccccc3c2=O)n1 ?
ROMK mod: 2.5*; PKD1 inh: -2; KCC2 mod: 0.1; Rad51 HR inh: -4; ROMK retest: 0.075

What do the screens show for `COC(=O)c1ccc(NC(=O)CSc2nc3ccc(N4C(=O)C5C6C=CC(C6)C5C4=O)cc3s2)cc1` (configuration not stated)?
PKD1 inh: 12; KCC2 mod: 0.011; Rad51 HR inh: 3

How did CCc1nc(N2CCNCC2)c(C#N)c2c1CSC(C)(C)C2 do in these assays?
ROMK mod: -3.7*; PKD1 inh: -1; KCC2 mod: -0.28; ROMK retest: 0.075

How did Fc1ccccc1CCNCc1cccc2ccccc12 do in these assays?
ROMK mod: -3.6*; PKD1 inh: -10; KCC2 mod: 0.8; Rad51 HR inh: 2; ROMK retest: 0.057*

Results for O=C1NC(=O)N(c2ccc3c(c2)OCO3)C(=O)/C1=C/c1ccc(N2CCCC2)o1 ?
PKD1 inh: -21; KCC2 mod: -4.2

What do the screens show for `C/C(=N\Nc1ccccc1)c1c(O)n(C)c(=O)n(C)c1=O`?
PKD1 inh: -8; KCC2 mod: 0.14; Rad51 HR inh: -1

Results for Cc1cccc(-n2c(C)nc3ccccc3c2=O)n1 ?
ROMK mod: 0.26; PKD1 inh: 4; KCC2 mod: 0.49; Rad51 HR inh: -1

What do the screens show for `O=C1NC(=O)N(c2ccccc2)C(=O)/C1=C/C=C/c1ccco1`?
ROMK mod: -9.6*; KCC2 mod: -1.4; Rad51 HR inh: -25; ROMK retest: 0.046*

How did C/C(=N\N1CCCCCC1)c1c(O)n(-c2ccccc2C)c(=O)[nH]c1=O do in these assays?
KCC2 mod: 0.86

Results for CN1CCN(c2cc(N3CCCCCC3)c(F)cc2[N+](=O)[O-])CC1 ?
ROMK mod: -3.6*; PKD1 inh: -5; KCC2 mod: 0.77; Rad51 HR inh: -12; ROMK retest: 0.053*

How did Cc1c(CCN)ccc2c1[nH]c1ccccc12 do in these assays?
ROMK mod: -3.2*; KCC2 mod: -2.5; Rad51 HR inh: -20; ROMK retest: 0.066*

Results for CNP(=O)(Oc1ccccc1)OC12CC3CC(CC(C3)C1)C2 (configuration not stated) ?
ROMK mod: 0.76; PKD1 inh: -4; KCC2 mod: -0.54; Rad51 HR inh: 11

Results for CN1C(=O)C(=Cc2ccccc2Oc2ccc(Cl)cc2)C(=O)N(C)C1=O ?
PKD1 inh: -8; KCC2 mod: -1.8; Rad51 HR inh: 10; ROMK retest: 0.084

How did CCOc1ccc(N2C(=O)NC(=O)/C(=C\c3ccc(N4CCCCC4)o3)C2=O)cc1 do in these assays?
PKD1 inh: -11; KCC2 mod: -1.1; Rad51 HR inh: -261; ROMK retest: 0.044*

Results for CN1c2ccccc2Oc2ccccc21 ?
PKD1 inh: -8; KCC2 mod: 0.95

Results for Cc1[nH]c2c(C(F)(F)F)cccc2c1CCN ?
ROMK mod: -0.88; PKD1 inh: 1; KCC2 mod: -0.099; Rad51 HR inh: -1

Results for C#CCOc1cc(C2C3=C(COC3=O)Nc3cc4c(cc32)OCO4)ccc1OC (configuration not stated) ?
ROMK mod: 3.5*; PKD1 inh: 2; KCC2 mod: 1.1; Rad51 HR inh: 1; ROMK retest: 0.086

What do the screens show for `CCC1(c2ccc(N)cc2)CCC(=O)NC1=O` (configuration not stated)?
Rad51 HR inh: -2

How did Cc1cccc(N2C(=O)NC(=O)/C(=C\C=C\c3ccco3)C2=O)c1 do in these assays?
ROMK mod: -14*; KCC2 mod: -1.7; Rad51 HR inh: -1; ROMK retest: 0.046*

Screens from PubChem BioAssay.
